Test results from ChEMBL document CHEMBL3351230, “Synthesis of 2-anilinopyridine dimers as microtubule targeting and apoptosis inducing agents” (Bioorg Med Chem, 2014).
One block for each compound: values may come before it. Calls of active or inactive are those of the source. The rule behind the calls is not given here.

Key:
MCF7 = test: Antiproliferative activity against human MCF7 cells assessed as growth inhibition after 48 hrs by SRB assay; settings: MCF7, 48 h
A549 = test: Antiproliferative activity against human A549 cells assessed as growth inhibition after 48 hrs by SRB assay; settings: A549, 48 h
DU-145 [1] = test: Antiproliferative activity against human DU145 cells assessed as growth inhibition after 48 hrs by SRB assay; settings: DU-145, 48 h
Tubulin (Homo sapiens) [2] = molecular target: T1, Tubulin (Homo sapiens) (UniProt P68371+Q9H4B7+P0DPH7+P68366+Q13509+Q71U36+P04350+Q3ZCM7+P07437+P68363+Q9BQE3+Q6PEY2+Q13885+Q9BVA1+Q9BUF5); test: Inhibition of tubulin polymerization (unknown origin) at 3 uM after 1 hr by fluorescence analysis; assay type: protein-complex assay
Procedure, shortened: (§1)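 Fluorescence-reporter tubulin polymerization kit. Tubulin (3 mg/mL) in PEM buffer with 1 mM GTP, with or without compound (3 µM, or 2.5–15 µM for IC50). Fluorescence (ex 360 / em 420 nm) was followed for 1 h at 37 °C. IC50 is the concentration giving 50% inhibition of assembly versus control. Data are mean ± SD of two experiments in triplicate, with E7010 as positive control.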

DU-145 [3] = test: Cell cycle arrest in human DU145 cells assessed as cells accumulation at G2/M phase at 2 uM after 48 hrs by propidium iodide staining-based flow cytometric analysis (reference value: 6.81%); assay type: functional
Tubulin (Homo sapiens) [4] = molecular target: T1, Tubulin (Homo sapiens); test: Displacement of colchicine from tubulin (unknown origin) at 5 to 25 uM after 60 mins by competitive binding assay; assay type: protein-complex assay
Procedure, shortened: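 Compound (5, 10, 15, 20, 25 µM) was co-incubated with 4 µM colchicine and 3 µM tubulin in 30 mM Tris buffer for 60 min at 37 °C. Tubulin–colchicine fluorescence was read at ex 350 / em 435 nm. Buffer blank was subtracted and values were normalized to DMSO control (F/F0). Nocodazole or E7010 served as positive control and taxol as negative control.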

DU-145 [5] = test: Induction of apoptosis in human DU145 cells assessed as reduction in mitochondrial membrane potential at 2 uM after 48 hrs using JC-1 staining-based flow cytometry; assay type: functional, cell-based
DU-145 [6] = test: Induction of apoptosis in human DU145 cells assessed as mitochondrial membrane potential drop measured as viable cells at 2 uM after 48 hrs using JC-1 staining-based flow cytometry (reference value: 0%); assay type: functional
DU-145 [7] = test: Induction of apoptosis in human DU145 cells assessed as early apoptotic cells at 1 uM after 48 hrs by annexin V-FITC/propidium iodide staining-based flow cytometric analysis (reference value: 0.71%); assay type: functional
Tubulin = test: Inhibition of tubulin polymerization (unknown origin) after 1 hr by fluorescence analysis; assay type: protein-complex assay, Homo sapiens
Procedure, shortened: as §1

DU-145 [8] = test: Cell cycle arrest in human DU145 cells assessed as cells accumulation at G0/G1 phase at 1 uM after 48 hrs by propidium iodide staining-based flow cytometric analysis (reference value: 84.75%); assay type: functional
DU-145 [9] = test: Induction of apoptosis in human DU145 cells assessed as increase in caspase 3 activation at 2 uM after 48 hrs by ELISA; assay type: functional
Procedure, shortened: (§2)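 DU-145 cells were treated at 1 or 2 µM for 48 h, pelleted and PBS-washed. Pellets were lysed 15 min and centrifuged at 20,000 rpm for 15 min. Caspase-3 activity in the supernatant was measured by a colorimetric ELISA-based kit per the manufacturer. Activity is expressed as fold over untreated control, mean ± SD of two experiments in triplicate.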

DU-145 [10] = test: Induction of apoptosis in human DU145 cells assessed as necrotic cells at 1 uM after 48 hrs by annexin V-FITC/propidium iodide staining-based flow cytometric analysis (reference value: 0.22%); assay type: functional
DU-145 [11] = test: Induction of apoptosis in human DU145 cells assessed as mitochondrial membrane potential drop measured as necrotic cells at 1 uM after 48 hrs using JC-1 staining-based flow cytometry (reference value: 0%); assay type: functional
DU-145 [12] = test: Induction of apoptosis in human DU145 cells assessed as necrotic cells at 2 uM after 48 hrs by annexin V-FITC/propidium iodide staining-based flow cytometric analysis (reference value: 0.22%); assay type: functional
DU-145 [13] = test: Induction of apoptosis in human DU145 cells assessed as late apoptotic cells at 1 uM after 48 hrs by annexin V-FITC/propidium iodide staining-based flow cytometric analysis (reference value: 1.96%); assay type: functional
DU-145 [14] = test: Cell cycle arrest in human DU145 cells assessed as cells accumulation at S phase at 2 uM after 48 hrs by propidium iodide staining-based flow cytometric analysis (reference value: 4.18%); assay type: functional
DU-145 [15] = test: Cell cycle arrest in human DU145 cells assessed as cells accumulation at G0/G1 phase at 2 uM after 48 hrs by propidium iodide staining-based flow cytometric analysis (reference value: 84.75%); assay type: functional
DU-145 [16] = test: Induction of apoptosis in human DU145 cells assessed as mitochondrial membrane potential drop measured as early apoptotic cells at 1 uM after 48 hrs using JC-1 staining-based flow cytometry (reference value: 9.1%); assay type: functional
DU-145 [17] = test: Induction of apoptosis in human DU145 cells assessed as induction of DNA fragmentation at 1 uM after 48 hrs by agarose gel electrophoresis; assay type: functional, cell-based
Procedure, shortened: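 DU-145 cells (1×10^6, six-well) were seeded 24 h, then treated at 1 µM for 48 h. Lysates were digested with SDS/RNase A for 2 h at 56 °C, then proteinase K for 2 h at 37 °C. DNA was precipitated with ammonium acetate and ethanol at −80 °C, dissolved in TE, and resolved on 2% agarose against a 100 bp marker.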

DU-145 [18] = test: Induction of apoptosis in human DU145 cells assessed as mitochondrial membrane potential drop measured as necrotic cells at 2 uM after 48 hrs using JC-1 staining-based flow cytometry (reference value: 0%); assay type: functional
DU-145 [19] = test: Induction of apoptosis in human DU145 cells assessed as mitochondrial membrane potential drop measured as late apoptotic cells at 2 uM after 48 hrs using JC-1 staining-based flow cytometry (reference value: 90.9%); assay type: functional
DU-145 [20] = test: Induction of apoptosis in human DU145 cells assessed as viable cells at 1 uM after 48 hrs by annexin V-FITC/propidium iodide staining-based flow cytometric analysis (reference value: 97.12%); assay type: functional; settings: DU-145, 48 h, read-out: Activity
DU-145 [21] = test: Cell cycle arrest in human DU145 cells assessed as cells accumulation at S phase at 1 uM after 48 hrs by propidium iodide staining-based flow cytometric analysis (reference value: 4.18%); assay type: functional
DU-145 [22] = test: Induction of apoptosis in human DU145 cells assessed as early apoptotic cells at 2 uM after 48 hrs by annexin V-FITC/propidium iodide staining-based flow cytometric analysis (reference value: 0.71%); assay type: functional
DU-145 [23] = test: Cell cycle arrest in human DU145 cells assessed as cells accumulation at G2/M phase at 1 uM after 48 hrs by propidium iodide staining-based flow cytometric analysis (reference value: 6.81%); assay type: functional
DU-145 [24] = test: Induction of apoptosis in human DU145 cells assessed as viable cells at 2 uM after 48 hrs by annexin V-FITC/propidium iodide staining-based flow cytometric analysis (reference value: 97.12%); assay type: functional; settings: DU-145, 48 h, read-out: Activity
DU-145 [25] = test: Cell cycle arrest in human DU145 cells assessed as cells accumulation at SubG1 phase at 2 uM after 48 hrs by propidium iodide staining-based flow cytometric analysis (reference value: 3.52%); assay type: functional
DU-145 [26] = test: Induction of apoptosis in human DU145 cells assessed as late apoptotic cells at 2 uM after 48 hrs by annexin V-FITC/propidium iodide staining-based flow cytometric analysis (reference value: 1.96%); assay type: functional
DU-145 [27] = test: Cell cycle arrest in human DU145 cells assessed as cells accumulation at SubG1 phase at 1 uM after 48 hrs by propidium iodide staining-based flow cytometric analysis (reference value: 3.52%); assay type: functional
DU-145 [28] = test: Induction of apoptosis in human DU145 cells assessed as mitochondrial membrane potential drop measured as late apoptotic cells at 1 uM after 48 hrs using JC-1 staining-based flow cytometry (reference value: 90.9%); assay type: functional
DU-145 [29] = test: Induction of apoptosis in human DU145 cells assessed as increase in caspase 3 activation at 1 uM after 48 hrs by ELISA; assay type: functional
Procedure, shortened: as §2

DU-145 [30] = test: Induction of apoptosis in human DU145 cells assessed as mitochondrial membrane potential drop measured as early apoptotic cells at 2 uM after 48 hrs using JC-1 staining-based flow cytometry (reference value: 9.1%); assay type: functional
DU-145 [31] = test: Induction of apoptosis in human DU145 cells assessed as mitochondrial membrane potential drop measured as viable cells at 1 uM after 48 hrs using JC-1 staining-based flow cytometry (reference value: 0%); assay type: functional

- GI50 (MCF7): > 100 µM
- GI50 (A549): 6 µM
- GI50 (DU-145 [1]): > 100 µM
Compound: COc1cc(Nc2ncccc2C(=O)Nc2cccnc2Nc2ccccc2)cc(OC)c1OC

- GI50 (MCF7): 17.3 µM
- GI50 (A549): 18.5 µM
- GI50 (DU-145 [1]): > 100 µM
Compound: COc1ccc(Nc2ncccc2C(=O)Nc2cccnc2Nc2ccc(F)cc2)cc1

- GI50 (MCF7): 28.8 µM
- GI50 (A549): > 100 µM
- GI50 (DU-145 [1]): 16.6 µM
Compound: COc1ccc(Nc2ncccc2C(=O)Nc2cccnc2Nc2ccc(Cl)cc2)cc1

- GI50 (MCF7): > 100 µM
- GI50 (A549): > 100 µM
- GI50 (DU-145 [1]): > 100 µM
Compound: COc1ccc(Nc2ncccc2NC(=O)c2cccnc2Nc2cc(OC)c(OC)c(OC)c2)cc1

- GI50 (MCF7): > 100 µM
- GI50 (A549): 4.1 µM
- GI50 (DU-145 [1]): 6.6 µM
Compound: COc1ccc(Nc2ncccc2NC(=O)c2cccnc2Nc2ccc(F)cc2)cc1

Continued, compound first:

Compound: O=C(Nc1cccnc1Nc1ccc(Cl)cc1)c1cccnc1Nc1cc(C(F)(F)F)cc(C(F)(F)F)c1
- GI50 (MCF7): 10.5 µM
- GI50 (A549): 3.9 µM
- GI50 (DU-145 [1]): 3.1 µM

Compound: O=C(Nc1cccnc1Nc1ccc(F)cc1)c1cccnc1Nc1cc(C(F)(F)F)cc(C(F)(F)F)c1
- inhibition (Tubulin (Homo sapiens) [2]): 64.3%
- Activity (DU-145 [3]): 41.19%
- inhibition (Tubulin (Homo sapiens) [4]): Active
- inhibition (DU-145 [5]): Active
- Activity (DU-145 [6]): 0%
- Activity (DU-145 [7]): 4.28%
- IC50 (Tubulin): 2.16 µM
- Activity (DU-145 [8]): 57.93%
- fold change (FC) (DU-145 [9]): 2
- Activity (DU-145 [10]): 1.27%
- Activity (DU-145 [11]): 0%
- Activity (DU-145 [12]): 1.84%
- Activity (DU-145 [13]): 14.03%
- Activity (DU-145 [14]): 1.77%
- Activity (DU-145 [15]): 53.38%
- Activity (DU-145 [16]): 10.6%
- Activity (DU-145 [17]): Active
- GI50 (MCF7): > 100 µM
- Activity (DU-145 [18]): 0%
- Activity (DU-145 [19]): 67.4%
- viability at 1 µM (DU-145 [20]): 80.4%
- Activity (DU-145 [21]): 1.63%
- Activity (DU-145 [22]): 5.97%
- GI50 (A549): 39.2 µM
- Activity (DU-145 [23]): 32.49%
- viability at 2 µM (DU-145 [24]): 75.7%
- Activity (DU-145 [25]): 2.41%
- GI50 (DU-145 [1]): 0.99 µM
- Activity (DU-145 [26]): 16.53%
- Activity (DU-145 [27]): 4.64%
- Activity (DU-145 [28]): 89.4%
- fold change (FC) (DU-145 [29]): 2
- Activity (DU-145 [30]): 32.6%
- Activity (DU-145 [31]): 0%

Compound: COc1ccc(Nc2ncccc2C(=O)Nc2cccnc2Nc2ccccc2)cc1
- GI50 (MCF7): > 100 µM
- GI50 (A549): > 100 µM
- GI50 (DU-145 [1]): 8.1 µM

Compound: O=C(Nc1cccnc1Nc1ccc(Cl)cc1)c1cccnc1Nc1ccc(F)cc1
- GI50 (MCF7): > 100 µM
- GI50 (A549): > 100 µM
- GI50 (DU-145 [1]): 4.1 µM
